B1: tRNA (parent)
chain: GUUCCGUUGGCGUAAUGGUAACGCGUCUCCCUCCUAAGGAGAAGACUGCGGGUUCGAGUCCCGUACGGAACG

Fewer inactive variants are shown than the library holds.

The series covers variants of B1. In words: yeast fitness relative to wild type (ratio to wild type); higher = fitter; tRNA-Arg(CCU), competitive growth, 37 C, YPD. In short, it runs like this: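 Gene amplicons from the start population and from each of six end populations were read by 100-nucleotide paired-end sequencing. Those end populations came from pooled Saccharomyces cerevisiae strains carrying tRNA-Arg(CCU) gene variants at the native locus, competed in YPD at 37°C for 24 hours. Fitness relative to wild type was worked out from changes in genotype frequencies. Genotypes needed ≥ 100 starting reads, and estimates < 0.5 were set to 0.5.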
In the case of G12A A36U A37C A43G A57U, the yeast fitness was at most 0.5.
The value for G12A A37G U59C was at most 0.5; that for G12A A21U A69C was at most 0.5; that for G12A C24G G38A A40C A43C C46U G68C A69U was at most 0.5.
For the variant G12A A20U, the yeast fitness stood at 0.831.
G12A A20C C62G: the yeast fitness was at most 0.5.
In the case of G12A C27U C30G A42G C55U A57C it was at most 0.5; in that of G12A A36C A40U G41C, 0.576.
The value for G12A C27G U32G was at most 0.5; that for G12A C22G A69U was 0.791; that for G12A A40C A69C was 0.757.
In the case of G12A A21G C31A A65U A70U it was at most 0.5; in that of G12A C22A A57C U64A, at most 0.5.
G12A C27G G48A: the yeast fitness is at most 0.5.
The value for G12A A42G A69U was 0.688.
For the variant G12A C29A G68A A69C, the yeast fitness is at most 0.5.
In the case of G12A A21U C55G C60A C61G C66G it was at most 0.5.
In the case of G12A C29A A42U it was 0.616.
With G12A C22U, the yeast fitness turned out to be 0.873.
In the case of G12A C22A it was 1.03.
On to G12A C24G C29A C55U C61G A65G G68A, for which the yeast fitness was at most 0.5.
Take G12A A20U C34A C55G C66A: the yeast fitness is at most 0.5.
In the case of G12A A45G U47C U59A it was at most 0.5; in that of G12A C27G A69C, at most 0.5.
In the case of G12A A40C C61A, the yeast fitness is at most 0.5.
On to G12A C24U G38C C62G, for which the yeast fitness was at most 0.5.
The value for G12A A43C C46U was 0.764.
As to G12A C27G A43G U64G, the yeast fitness was at most 0.5.
The value for G12A C29U C55G A65U was at most 0.5; that for G12A C27G A65G G68U was 0.544.
In the case of G12A A36C it was 0.628; in that of G12A A36G, 0.906.
As to G12A A42G U54A A65C, the yeast fitness was at most 0.5.
The value for G12A C27G A40G was at most 0.5; that for G12A C29G C34U A36C C61A was 0.553; that for G12A C24A A36U U54C C61U was at most 0.5.
Regarding G12A A43U C62U, the yeast fitness was 0.807.
In the case of G12A C29A C31G C60A it was at most 0.5; in that of G12A C24A, 0.751; in that of G12A C24G, 0.758.
G12A C24U: the yeast fitness is 0.697.
As to G12A A70C, the yeast fitness is 0.936.
Take G12A A20U G25C U53A: the yeast fitness amounted to 0.599.
The value for G12A A40U was 1; that for G12A A40C was 0.792; that for G12A A40G was 0.871.
In the case of G12A C24G A43C C62U A65G it was 0.636; in that of G12A C27A C30G G68U, at most 0.5; in that of G12A C27U C33U U47A A70C, at most 0.5.
Regarding G12A A20U C49U U53G A65G, the yeast fitness was at most 0.5.
Regarding G12A A21G, the yeast fitness turned out to be 1.04.
The value for G12A A21C was 0.643; that for G12A C22G C31G was 0.662; that for G12A A36G U47G U54C A65U was at most 0.5.
For the variant G12A C22G G52C G58C A65U, the yeast fitness stood at 0.53.
In the case of G12A A42G it was 0.837.
In the case of G12A C24A A36U C61U G67U it was 0.69; in that of G12A C22A C24A A36U U53A, at most 0.5; in that of G12A C29A U35A, at most 0.5.
Regarding G12A A20C A69U, the yeast fitness was 0.811.
The value for G12A C27G A42C was 0.548.
The value for G12A A40C C55A was at most 0.5; that for G12A C22U C30G C31A G39C A57G was at most 0.5; that for G12A A20G U26C C29U C31G C33U A42U was at most 0.5.
The value for G12A A43U A45C G67C G68U was at most 0.5.
Take G12A A43U G48A C61G A70C: the yeast fitness was at most 0.5.
The value for G12A C27G C34A C49A C60G C61U was 0.527.
The value for G12A C24A A36C A70C was at most 0.5; that for G12A C24U A36C C46U C60U A65C was 0.729; that for G12A C27U G51C A57U was 0.534.
In the case of G12A A20C C61G C66A it was at most 0.5; in that of G12A C24U C34G, 0.696; in that of G12A C24U C34U, 0.519.
G12A C27G A36U: the yeast fitness was 0.599.
In the case of G12A A36G C49G it was at most 0.5; in that of G12A A40G C46A C61U, at most 0.5.
In the case of G12A A20G U26C C31G C33U A42U it was at most 0.5; in that of G12A C24A C27A, at most 0.5; in that of G12A C24G U26G A40U, at most 0.5.
The value for G12A A21G C34U was at most 0.5; that for G12A A42C C55U was at most 0.5; that for G12A A42G A45G U54A C62A was at most 0.5.
For the variant G12A C29U, the yeast fitness came to 0.735.
The value for G12A A65C C66U G67U was 0.612; that for G12A A37C A45C G52C A70U was at most 0.5; that for G12A A20C U54C C62U A70G was at most 0.5.
In the case of G12A A57C A65C A70C it was at most 0.5.
In the case of G12A A21U C55U C62G it was at most 0.5.
Consider G12A C22U A37U G50C C66U, for which the yeast fitness turned out to be 0.538.
The value for G12A C24U G58A U59A A65U was at most 0.5; that for G12A A21G C24G U28G was 0.992.
For the variant G12A A40C U64G, the yeast fitness was at most 0.5.
In the case of G12A A42C C49A C61U it was at most 0.5; in that of G12A C27G A70C, at most 0.5.
The value for G12A A36C G41C was at most 0.5; that for G12A C24U G67A A69U was at most 0.5; that for G12A C27A was 0.844.
The value for G12A C27U was 0.942.
In the case of G12A C27G, the yeast fitness came to 0.71.
In the case of G12A A15U G51A A65U it was at most 0.5; in that of G12A A20G A45U C49G G52C, at most 0.5; in that of G12A A42C G52A, 0.585.
In the case of G12A A21U C66U A69C it was at most 0.5; in that of G12A C22G A57C, 0.549; in that of G12A C29A A45G, at most 0.5.
In the case of G12A A36U A37G it was 0.543.
As to G12A A69U, the yeast fitness was 1.03.
The value for G12A A69C was 0.866.
The value for G12A A69G was 0.907.
With G12A A21C U35G G51A, the yeast fitness was at most 0.5.
The value for G12A A20G C22U was at most 0.5; that for G12A A65G A69C was 0.556.
The value for G12A A37C C61U was at most 0.5; that for G12A A20U C27A U32C C55U G68A was at most 0.5.
The value for G12A C24G C33A A40C was at most 0.5.
G12A C24U C29A: the yeast fitness is at most 0.5.
The value for G12A C29A G67C was at most 0.5; that for G12A A65C was 0.851.
In the case of G12A A21C C24A A69C it was 0.933.
The value for G12A A36G U47G was 0.584; that for G12A C27G U32G G67C was at most 0.5.
For G12A A36U G63A, the yeast fitness is at most 0.5.
Consider G12A A43C, for which the yeast fitness turned out to be 0.855.
As to G12A A43G, the yeast fitness came out at 0.988.
The value for G12A A43U was 0.889; that for G12A C27G C46A C55U was 0.603.
In the case of G12A A37G A43G U53A G58C C66G it was at most 0.5; in that of G12A C24G C33G A36C A37C A42C A65U, at most 0.5; in that of G12A C27U C30A C55U A57C, at most 0.5.
With G12A A15U C22A U26A G58A, the yeast fitness is 0.629.
The value for G12A C24G C29A U47A C62A was at most 0.5.
Regarding G12A A20U C31A G52A C66U, the yeast fitness was at most 0.5.
Take G12A A21G C24G U28G C46U: the yeast fitness stood at 0.582.
The value for G12A A36C G51A was 0.603; that for G12A C22U C24U was at most 0.5.
Consider G12A C24U U64G, for which the yeast fitness is at most 0.5.
The value for G12A A42U C60G A69G was at most 0.5; that for G12A C27G C55A G58A was at most 0.5.
In the case of G12A A36C G41A U53C it was at most 0.5.
The value for G12A A43U A45C A57G C60U G68C was at most 0.5.
In the case of G12A C24G A36G A65U, the yeast fitness is at most 0.5.
In the case of G12A A20U A21U C34G G63C, the yeast fitness is at most 0.5.
In the case of G12A C24U C31G it was 0.532.
The value for G12A C29A A42U C46U C55A G56C was at most 0.5.
The value for G12A A37G G39C A57C was at most 0.5; that for G12A A36G U47G A65U was 0.646; that for G12A A21G C31A was 0.625.
Turning to G12A A37U A57C, the yeast fitness came to 0.608.
The value for G12A C27G C55A C66U was at most 0.5.
For the variant G12A C22G A45G C49U U53A C66G, the yeast fitness was at most 0.5.
Regarding G12A A20U A42C G68A, the yeast fitness is 0.519.
The value for G12A C24U C34U G58C C62G G67A was 0.542.
Regarding G12A A15U G63A, the yeast fitness turned out to be 0.601.
In the case of G12A A40C U59G A65G it was at most 0.5.
The value for G12A C24U G67C was 0.603.
Consider G12A A37G A65G A69C, for which the yeast fitness is at most 0.5.
In the case of G12A C24G U26G G39C C49G it was 0.511; in that of G12A C24G U35A A40U G41A A42C, at most 0.5.
Turning to G12A C27A G56C, the yeast fitness amounted to 0.533.
Regarding G12A A36G C55U A69U, the yeast fitness was at most 0.5.
Consider G12A A20U G56C G58C, for which the yeast fitness was at most 0.5.
The value for G12A A42G A65U was at most 0.5.
Regarding G12A A42G A65C, the yeast fitness is 0.6.
The value for G12A A37G A65C was at most 0.5.
The value for G12A C24G C29A A69U A70G was at most 0.5; that for G12A A45C was 0.834; that for G12A C22U C31G G48C was at most 0.5.

For the origin of these results see the RNAGym collection of RNA variant scans (doi:10.1126/science.aae0568).
